Test results from paper PMC3162318 (Journal of biomolecular screening, 2011).

These compounds were tested against T1, TRβ-SRC2-2 interaction (hTRβ LBD, SRC2-2 fluorescein peptide) (Homo sapiens, UniProt P10828) (assay: not given). Details: confirmation, independent samples, fluorescein fluoroprobe.
T1 sequence (P10828 209-461): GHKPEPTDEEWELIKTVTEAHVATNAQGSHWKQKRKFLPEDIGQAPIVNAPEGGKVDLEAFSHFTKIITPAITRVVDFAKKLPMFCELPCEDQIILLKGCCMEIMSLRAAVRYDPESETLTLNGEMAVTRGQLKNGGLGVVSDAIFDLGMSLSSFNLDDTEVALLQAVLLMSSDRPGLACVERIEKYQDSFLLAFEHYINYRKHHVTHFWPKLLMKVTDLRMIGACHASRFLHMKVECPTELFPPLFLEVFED
Type: binding
Method in brief: (§1)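 Talon-purified TRβ (eluted with T3), 0.6 uM, with 20 nM SRC2-2 peptide carrying an N-terminal Texas Red or fluorescein label, in pH 7.4 Tris buffer with 1 µM T3 and 4% DMSO. Test compound was given as 10 three-fold dilutions, top 130 µM, then incubated 3 h at ambient temperature. Polarization was read at 555/632 nm (Texas Red) or 480/535 nm (fluorescein). mP was normalized to DMSO wells with and without TRβ, and concentration-response curves were fitted.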

Compound | IC50
CN1CC[C@@]2(C)c3cc(O)ccc3N(C)[C@H]2O1 [geneseroline] | > 30 µM

The compounds below were run against T2, TRβ-SRC2-2 interaction (hTRβ LBD, SRC2-2 Texas Red peptide) (Homo sapiens, UniProt P10828) (assay: not given). Details: confirmation, independent samples, Texas Red fluoroprobe.
T2 sequence (P10828 209-461): T1 sequence (P10828 209-461)
Type: binding
Method in brief: as §1

Compound | IC50
CN1CC[C@@]2(C)c3cc(O)ccc3N(C)[C@H]2O1 [geneseroline] | > 30 µM

These compounds were tested against T2, TRβ-SRC2-2 interaction (hTRβ LBD, SRC2-2 Texas Red peptide) (assay: TRβ-SRC2-2 fluorescence polarization qHTS). Details: six concentrations up to 92 μM; FP inhibition.
Type: binding

Compound | activity in the qHTS (active/inactive)
CS(=O)(=O)c1ccc(C(=O)OCc2nnc(-c3ccccc3)o2)cc1[N+](=O)[O-] [MLS001010708-01] | inactive
O=C(COC(=O)c1ccc(Cl)cc1O)NC(=O)C1CCCCC1 [MLS000776485-01] | loss of the activity
COc1cc(C(=O)OCC(=O)NC(=O)C2CCCCC2)ccc1OC(F)F [MLS000517502-01] | loss of the activity
Cc1ccccc1NC(=O)COC(=O)c1ccc(S(C)(=O)=O)c([N+](=O)[O-])c1 [MLS001017631-01] | inactive
CS(=O)(=O)c1ccc(C(=O)OCC(=O)NC(=O)C2CCCCC2)cc1[N+](=O)[O-] [MLS000517530-01] | active
CS(=O)(=O)c1ccc(C(=O)OCc2nnc(-c3ccc(Cl)cc3)o2)cc1[N+](=O)[O-] [MLS001003284-01] | inactive
CS(=O)(=O)c1ccc(C(=O)OCC(=O)NC23CC4CC(CC(C4)C2)C3)cc1[N+](=O)[O-] [MLS000389544-01] | active
O=C(COC(=O)c1ccncc1)NC(=O)C1CCCCC1 [MLS000565662-01] | loss of the activity
CC(=O)c1cccc(NC(=O)COC(=O)c2ccc(S(C)(=O)=O)c([N+](=O)[O-])c2)c1 [MLS000517219-01] | inactive
CS(=O)(=O)c1ccc(C(=O)OCC(=O)NC2CCS(=O)(=O)C2)cc1[N+](=O)[O-] (stereo not shown) [MLS000336487-01] | inactive
CC(CCc1ccccc1)NC(=O)COC(=O)c1ccc(S(C)(=O)=O)c([N+](=O)[O-])c1 (stereo not shown) [MLS001003365-01] | active
